The results in this text go back to ChEMBL document CHEMBL1142853 (Bioorg Med Chem Lett, 2005).

Test [1] has as its target T1, 5-hydroxytryptamine receptor 2C (Homo sapiens, UniProt P28335).
T1 sequence (P28335 whole entry): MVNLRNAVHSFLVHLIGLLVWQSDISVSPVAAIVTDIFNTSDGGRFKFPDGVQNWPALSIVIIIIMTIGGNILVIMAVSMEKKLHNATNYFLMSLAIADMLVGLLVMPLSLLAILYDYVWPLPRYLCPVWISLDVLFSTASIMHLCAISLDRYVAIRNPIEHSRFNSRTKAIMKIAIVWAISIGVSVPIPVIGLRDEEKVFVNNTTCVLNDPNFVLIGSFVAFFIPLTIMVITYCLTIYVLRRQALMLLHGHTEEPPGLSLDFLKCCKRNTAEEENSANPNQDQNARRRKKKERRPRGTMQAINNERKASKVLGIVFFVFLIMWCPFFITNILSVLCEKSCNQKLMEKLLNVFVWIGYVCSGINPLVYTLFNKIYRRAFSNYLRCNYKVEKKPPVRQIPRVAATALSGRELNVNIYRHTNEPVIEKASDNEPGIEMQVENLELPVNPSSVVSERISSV
In words: Inhibition constant against human 5-hydroxytryptamine 2C receptor [VGI isoforms] using [3H]mesulergine as radioligand with the compound (10 uM) dissolved in DMSO. Put shortly: (§1)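 Competition binding with [3H]ketanserin (5-HT2A), [3H]mesulergine (5-HT2C) or [3H]LSD (5-HT2B) on receptor preparations. Compounds in 10% DMSO were first screened at a single concentration as duplicate determinations, each run in duplicate. Compounds giving >50% inhibition of specific binding were then tested in duplicate from 1 to 100,000 nM. Ki is the mean ± SD of computer-derived estimates, N = 4.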

The target of test [2] is T2, 5-hydroxytryptamine receptor 2C (Rattus norvegicus, UniProt P08909).
T2 sequence (P08909 whole entry): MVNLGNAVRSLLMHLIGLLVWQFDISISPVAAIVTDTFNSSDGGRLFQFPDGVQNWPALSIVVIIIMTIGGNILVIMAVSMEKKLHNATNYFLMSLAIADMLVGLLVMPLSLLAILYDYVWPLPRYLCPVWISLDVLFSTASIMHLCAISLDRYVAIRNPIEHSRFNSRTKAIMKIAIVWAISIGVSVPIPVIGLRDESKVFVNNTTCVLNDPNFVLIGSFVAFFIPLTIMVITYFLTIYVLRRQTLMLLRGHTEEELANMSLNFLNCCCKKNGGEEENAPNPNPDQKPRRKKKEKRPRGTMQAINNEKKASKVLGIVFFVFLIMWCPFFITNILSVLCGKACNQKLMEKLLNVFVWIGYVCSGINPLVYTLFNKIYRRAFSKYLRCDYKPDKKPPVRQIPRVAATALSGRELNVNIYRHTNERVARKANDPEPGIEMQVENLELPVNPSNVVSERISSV
In words: Inhibition constant against rat 5-hydroxytryptamine 2C receptor using [3H]mesulergine as radioligand with the compound (10 uM) dissolved in DMSO. A digest of the protocol: as §1

In test [3] the target is T3, 5-hydroxytryptamine receptor 2A (Homo sapiens, UniProt P28223). The test can be described thus: Effective concentration required for accumulation of [3H]inositol phosphate in cells stably expressing human 5-hydroxytryptamine 2A receptor determined by phosphoinositide hydrolysis assay. Format: functional. Put shortly:
(§2)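 Phosphoinositide hydrolysis measured in cells expressing human 5-HT2A (stable) or 5-HT2B (transient) receptors, loaded overnight with [3H]inositol (15 Ci/mmol; 1 mCi/mL as supplied) in serum-free, inositol-free DMEM. Where SD is given, N ≥ 3.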

For test [4], the target named is T4, 5-hydroxytryptamine receptor 2B (Homo sapiens, UniProt P41595). The test can be described thus: Inhibition constant against human 5-hydroxytryptamine 2B receptor using [3H]LSD as radioligand with the compound (10 uM) dissolved in DMSO. A digest of the protocol:
as §1

Test [5] deals with T3, 5-hydroxytryptamine receptor 2A. The test can be described thus: Inhibition constant against human 5-hydroxytryptamine 2A receptor using [3H]ketanserin as radioligand with the compound (10 uM) dissolved in DMSO. A digest of the protocol:
as §1

The target of test [6] is 5-hydroxytryptamine receptor 2A (Rattus norvegicus, UniProt P14842). In words: Inhibition constant against rat 5-hydroxytryptamine 2A receptor using [3H]ketanserin as radioligand with the compound (10 uM) dissolved in DMSO. Put shortly:
as §1

For test [7], the target named is T1, 5-hydroxytryptamine receptor 2C. In words: Effective concentration required for accumulation of [3H]inositol phosphate in cells stably expressing human 5-hydroxytryptamine 2C receptor determined by phosphoinositide hydrolysis assay. The test is classed as functional.
For test [8] the target is unchanged. In words: Inhibition constant against human 5-hydroxytryptamine 2C receptor [INI isoforms] using [3H]mesulergine as radioligand with the compound (10 uM) dissolved in DMSO. A digest of the protocol: as §1
Test [9] deals with T5, 5-hydroxytryptamine receptor 2C (Homo sapiens) (UniProt P28335).
T5 sequence (whole entry): T1 sequence (P28335 whole entry)
The test can be described thus: Antagonistic activity against accumulation of [3H]inositol phosphate in cells stably expressing human 5-hydroxytryptamine 2C receptor determined by phosphoinositide hydrolysis assay. The test is classed as functional. The note with it: filed as antagonist. A digest of the protocol: (§3)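 Phosphoinositide hydrolysis assay with human receptors, 5-HT2A and 5-HT2C expressed stably and 5-HT2B transiently. Cells were loaded overnight with [3H]inositol (15 Ci/mmol; 1 mCi/mL as supplied) in inositol-free DMEM without serum.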

Test [10] concerns the target T4, 5-hydroxytryptamine receptor 2B. In words: Antagonistic activity against accumulation of [3H]inositol phosphate in cells transiently expressing human 5-hydroxytryptamine 2B receptor determined by phosphoinositide hydrolysis assay. The test is classed as functional. The note with it: filed as antagonist. A digest of the protocol: as §3
Test [11] concerns the target T3, 5-hydroxytryptamine receptor 2A. In words: Antagonistic activity against accumulation of [3H]-inositol phosphate in cells stably expressing human 5-hydroxytryptamine 2A receptor determined by phosphoinositide hydrolysis assay. The note with it: filed as antagonist. Format: functional. A digest of the protocol:
as §3

Test [12] has as its target T4, 5-hydroxytryptamine receptor 2B. The test can be described thus: Effective concentration required for accumulation of [3H]inositol phosphate in cells transiently expressing human 5-hydroxytryptamine 2B receptor determined by phosphoinositide hydrolysis assay. The test is classed as functional. A digest of the protocol:
as §2

5-hydroxytryptamine receptor 2A (Rattus norvegicus, UniProt P14842), sequence (P14842 whole entry): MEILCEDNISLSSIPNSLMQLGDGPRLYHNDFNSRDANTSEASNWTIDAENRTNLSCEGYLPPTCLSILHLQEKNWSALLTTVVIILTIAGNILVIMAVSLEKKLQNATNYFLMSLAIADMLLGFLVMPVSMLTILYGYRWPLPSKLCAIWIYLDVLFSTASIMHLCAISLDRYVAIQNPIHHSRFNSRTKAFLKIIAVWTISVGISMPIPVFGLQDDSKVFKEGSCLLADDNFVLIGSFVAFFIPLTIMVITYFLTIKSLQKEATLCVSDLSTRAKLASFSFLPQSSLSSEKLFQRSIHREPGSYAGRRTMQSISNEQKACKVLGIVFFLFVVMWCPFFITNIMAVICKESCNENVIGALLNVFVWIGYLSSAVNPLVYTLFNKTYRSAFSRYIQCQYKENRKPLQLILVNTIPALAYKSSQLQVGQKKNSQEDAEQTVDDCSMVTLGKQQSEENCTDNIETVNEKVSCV
T4 sequence (P41595 whole entry): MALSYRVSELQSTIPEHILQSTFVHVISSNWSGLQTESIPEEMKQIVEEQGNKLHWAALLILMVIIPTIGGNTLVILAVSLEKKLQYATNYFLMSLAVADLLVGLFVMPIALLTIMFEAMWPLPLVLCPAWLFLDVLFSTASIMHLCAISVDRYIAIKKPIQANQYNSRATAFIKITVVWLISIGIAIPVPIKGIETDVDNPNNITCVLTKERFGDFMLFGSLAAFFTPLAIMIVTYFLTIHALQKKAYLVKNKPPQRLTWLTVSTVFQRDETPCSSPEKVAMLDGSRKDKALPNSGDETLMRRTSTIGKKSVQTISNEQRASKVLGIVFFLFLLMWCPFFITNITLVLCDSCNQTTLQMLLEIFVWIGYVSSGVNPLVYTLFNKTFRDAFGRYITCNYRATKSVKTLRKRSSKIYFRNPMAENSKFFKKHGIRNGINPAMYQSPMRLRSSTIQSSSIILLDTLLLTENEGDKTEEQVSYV
T3 sequence (P28223 whole entry): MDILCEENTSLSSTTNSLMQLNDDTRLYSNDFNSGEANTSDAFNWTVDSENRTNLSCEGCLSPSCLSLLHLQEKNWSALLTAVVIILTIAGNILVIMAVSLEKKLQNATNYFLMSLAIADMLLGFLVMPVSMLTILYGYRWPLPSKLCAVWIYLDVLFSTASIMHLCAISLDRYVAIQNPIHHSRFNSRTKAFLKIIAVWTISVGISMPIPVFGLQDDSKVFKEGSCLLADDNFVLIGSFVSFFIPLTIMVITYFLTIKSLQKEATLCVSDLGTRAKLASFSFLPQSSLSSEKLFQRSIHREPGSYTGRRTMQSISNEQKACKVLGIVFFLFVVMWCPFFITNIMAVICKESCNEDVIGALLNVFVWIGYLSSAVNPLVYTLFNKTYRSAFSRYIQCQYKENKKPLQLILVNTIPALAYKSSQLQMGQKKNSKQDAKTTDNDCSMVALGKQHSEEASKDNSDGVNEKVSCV

Turning to `CN(C)CCc1cn(C)c2cccc(O)c12`, the Ki in [1] came out at 33 nM; in test [2], 48 nM; in test [4], 38 nM; in test [5] it was 900 nM; in test [6], 590 nM; in test [8], 7 nM. Besides, the results for the concentration giving a half-maximal response (EC50) in test [3] and in test [7] were 633 nM and 12 nM, respectively.
For `CC(Cc1c[nH]c2cccc(O)c12)N(C)C` (centres undefined), the Ki in test [4] stood at 745 nM; in test [5], 982 nM; in [8] it was 126 nM.
As for `Oc1cccc2[nH]cc(CCN3CCCC3)c12`, the inhibition constant (Ki) in test [1] was 1770 nM; in test [4], 423 nM; in test [5], 429 nM; in test [8] it was 275 nM.
Consider `CN1CCN(CCc2c[nH]c3cccc(O)c23)CC1`, for which the Ki in [2] is above 10000 nM; in test [4] it was 116 nM; in test [5], 9750 nM; in test [6], 6900 nM; in test [8], 103 nM.
With `CN(C)CCc1cn(C)c2cccc(OP(=O)(O)O)c12`, the inhibition constant Ki in test [1] was 540 nM; in test [2], above 10000 nM; in [4] it was 5500 nM; in test [5] it was above 10000 nM; in test [6], above 10000 nM; in [8], above 10000 nM.
With `CN(C)CCc1c[nH]c2cccc(OP(=O)(O)O)c12` [PSILOCYBIN], the EC50 in [3] amounted to 3480 nM; in test [7], 506 nM.
Take `CN(C)CCc1c[nH]c2cc(O)ccc12`: the Ki in test [1] is 6800 nM; in test [2], 19000 nM; in test [4] it was 6300 nM; in [5] it was 7600 nM; in test [6], above 10000 nM; in test [8] it was above 10000 nM.
For the compound `CN(C)Cc1cn(C)c2cccc(O)c12`, the Ki was found to be 125 nM in test [1], 1240 nM in test [4], 498 nM in test [5] and 87 nM in [8].
For the compound `CCCCn1cc(CCN(C)C)c2c(OP(=O)(O)O)cccc21`, the Ki in test [1] is 210 nM; in test [2], 5700 nM; in test [4], 170 nM; in test [5], 3000 nM; in test [6], above 10000 nM; in test [8] it was 73 nM. For the same compound, the Activity result in [9], in [10] and in [11] was “Antagonist” each time.
Take `CCCCn1cc(CCN(C)C)c2c(O)cccc21`: the Ki worked out at 14 nM in test [1]; 15.7 nM in test [2]; 5.8 nM in test [4]; 310 nM in test [5]; 200 nM in [6]; 4.4 nM in test [8]. Further, the concentration giving a half-maximal response (EC50) amounted to 32 nM in test [3] and 595 nM in [7].
As for `CN(C)CCn1ccc2c(O)cccc21`, the Ki was 4200 nM in test [1], 9350 nM in test [2], above 10000 nM in test [6] and 2180 nM in test [8].
Consider `Cc1[nH]c2cccc(O)c2c1CCN(C)C`, for which the Ki in test [1] was 539 nM; in test [2] it was 1280 nM; in test [5], 122 nM; in [6], 1680 nM.
Consider `CN(C)CCc1c[nH]c2cccc(F)c12`, for which the Ki in test [1] is 84 nM; in test [2], 359 nM; in test [4] it was 8.39 nM; in [5] it was 335 nM; in test [6] it was 1010 nM; in test [8], 82 nM. Moreover, the EC50 in [3] was 949 nM; in [7], 99 nM; in [12] it was 1180 nM.
Regarding `CN(C)CCCc1c[nH]c2cccc(O)c12`, the Ki in test [1] was determined as 84 nM; in test [4], 98 nM; in test [5], 588 nM; in test [8], 1110 nM.
With `Oc1cccc2[nH]cc(CCN3CCCc4ccccc43)c12`, the Ki in test [2] came to 1450 nM; in test [4] it was 5570 nM; in test [6], 8370 nM; in [8], 468 nM.
Consider `CN(C)Cc1c[nH]c2cccc(O)c12`, for which the Ki in [1] turned out to be 12.6 nM; in [2], 49 nM; in test [4], 1240 nM; in test [5], 923 nM; in test [6], 834 nM; in test [8], 24 nM. Further, the Activity result in [9], in test [10] and in [11] was “Antagonist” each time.
